# Compound activity as filed in PubChem.
# Hits are enriched below; roughly 3.8% of the tested compounds scored in any of these assays.
# HSF-1 act: increases HSF-1 driven luciferase reporter signal; NIH3T3-HGL HSF-1 luciferase reporter, MG132, 8 h; 100% = twice DMSO control signal; activation, % at 9 µM; actives 1.7% (n = 300,000);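 active means mean replicate activation of at least 50% with a set share of replicates each reaching 50%; inconclusive means only one of those two conditions met; inactive means mean below 50% and too few replicates reaching it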;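 further: 0% = median of the neutral control wells and 100% = twice that signal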
# HSP90 inh: inhibitors of HSP90 luciferase refolding in rabbit reticulocyte lysate | actives 0.91% (n = 290,000) | luciferase refolding luminescence, 3 h | inhibition, % at 5.6 µM | AID 1789;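 active means inhibition above the screen-wide mean plus 3 SD, computed separately per campaign, cut at about 16% in these data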;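 further: 0% = DMSO wells and 100% = 60 µM geldanamycin wells; inhibitors lower the luminescence because luciferase stays unfolded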
# HSF1 inh: HSF1 inhibition; NIH3T3-HGL HSE-luciferase, MG132-induced, luminescence 8 h; active compounds read low; AID 2098; actives 0.77% (n = 300,000); activity change, negative = inhibition, % at 7.5 µM (by protocol);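 active means more than half of replicate wells show activity change below -50%, luminescence cut by over half; inconclusive means some wells, but at most half, below -50%; inactive means no replicate well below -50%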;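 further: luciferase reports HSF-1 transcriptional activity via heat shock element; 0% = median of DMSO wells and -100% = zero luminescence signal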
# NS3 helicase inh: HCV NS3 helicase inhibition; NS3 helicase DNA unwinding, Cy5 molecular beacon fluorescence; inhibition, % at 10.9 µM; actives 0.56% (n = 290,000); AID 1800;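 active means inhibition above the mean of all tested compounds plus 3 SD, set per campaign, cut at about 35% in these data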;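 further: 0% = DMSO wells and 100% = thioflavine S control wells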
#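 Assay system: hepatitis C virus NS3 helicase domain fragment enzyme. Also added: annealed dual-labelled DNA beacon duplex, ATP-started. Timing: 1 h reaction at 25 °C, ATP-initiated. Technique: Cy5 fluorescence at 0 and 60 min, beacon hairpin quenching. Evaluation: % inhibition of unwinding. Replication: one well per compound.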
# Hep lipid drop: modulators of hepatic lipid droplet formation; AML12 mouse hepatocytes, oleate lipid droplets, BODIPY imaging; inhibition, % at 6.5 µM; actives 0.4% (n = 240,000); AID 1656;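 active means lipid droplet intensity inhibited by at least 50%, with more than 500 cells counted; inconclusive means wells with under 300 cells, treated as cytotoxic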
#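 Material – mouse AML12 hepatocyte cell line, fixed after treatment · Compound dosing – one dose, 6.5 µM compound · Times – compound with oleate, overnight · Measured by – Image-based BODIPY and DAPI two-channel analysis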
# Numbers without * were called inactive; u = inconclusive; x = not tested or not shown.
SMILES,HSF-1 act,HSP90 inh,HSF1 inh,NS3 helicase inh,Hep lipid drop
O=C(c1cnccn1)N1CCc2c([nH]c3ccccc23)C1c1cccc(Cl)c1 (stereo not drawn),3,2,1,-5,-12
Clc1ccc(SCCOCCN2CCCCCC2)cc1,7,6,7,-12,-1
CNS(=O)(=O)c1cc(-c2nnc(Nc3ccc(CC(N)=O)cc3)c3ccccc23)ccc1C,-17,3,-5,-16,-7
Cc1cc2c(c(=O)o1)C(c1ccc([N+](=O)[O-])o1)C(C#N)=C(N)O2 (stereo not drawn),12,-1,-13,18,0
Nc1nc(Br)c2c(F)cccc2c1-c1ccccc1,46,3,11,6,x
CCOc1ccccc1-c1nc(-c2ccc(C)nc2OC)no1,62*,-3,23,7,x
O=C(NCc1ccc(Cl)cc1)c1ccc(CSc2nc3ccncc3[nH]2)cc1,-5,2,8,-16,0
O=C(Cn1nc(-c2ccccc2Cl)ccc1=O)Nc1ccc(Br)cc1,-18,3,-5,-6,-18
COc1ccc(-c2noc(CCN3C(=O)c4ccccc4C3=O)n2)cc1OC,87*,-3,43,-4,-10
O=C(/C=C/c1ccccc1)NC(=S)Nc1ccc(CN2CCOCC2)cc1,73*,0,38,-16,0
CCc1ccc(NC(=O)Cn2nc(C(=O)O)c3ccccc3c2=O)cc1,-1,-4,-7,-11,-33
COc1ccc(NC2=C(Cl)C(=O)N(CCc3ccccc3)C2=O)c(OC)c1,31,-5,7,4,-2
C/C(=N\Nc1ccc([N+](=O)[O-])cc1[N+](=O)[O-])C(C)C(C)C (stereo not drawn),4,4,-3,0,29
O=C(N/C(=C/c1cccs1)C(=O)N1CCCCCC1)c1ccccc1,-8,0,0,-6,-19
CCC(Oc1ccccc1)C(=O)Nc1nnc(S(=O)(=O)N2CCCC2)s1 (stereo not drawn),1,2,-3,1,-7
COc1ccc(-c2nc(CS(=O)CC(=O)NCc3cccnc3)c(C)o2)cc1 (stereo not drawn),-17,-1,-1,-1,x
CC(C)(C)n1nc2c(c1NC(=O)COc1ccc(F)cc1)CS(=O)(=O)C2,-6,-1,-2,7,4
S=C(NCc1ccccn1)Nc1ccccc1Cl,63*,-1,36,-5,8
COc1ccc(C(=O)Nc2ccnn2C2CCN(C(=O)c3cccnc3)CC2)cc1,4,-2,3,0,7
Nc1ncncc1-c1ccc(Cl)cc1,-13,0,-1,11,-8
S=C(NCCCc1ccccc1)NC1CCCCC1,4,-1,4,-3,13
COc1ccc(/C=C(\C#N)C(=O)Nc2cc(C)c(Cl)cc2OC)cc1O,-74,5,-64*,18,-1
Cc1ccccc1C(=O)Nc1nnc(CC(=O)N/N=C/c2ccncc2)s1,-13,0,1,0,-4
Nc1c(C(=O)c2ccccc2)oc2ccc(Br)cc12,63*,-5,29,0,x
Cc1csc(NC(=S)NC(=O)c2ccccc2)n1,18,-2,5,-2,10
SMILES,HSF-1 act,HSP90 inh,HSF1 inh,NS3 helicase inh,Hep lipid drop
Cc1c(NC(=O)C2CC(c3ccc(F)cc3)=NO2)c(=O)n(-c2ccccc2)n1C (stereo not drawn),-88,-5,-84*,0,x
CC(Sc1nc(NC(C)(C)C)nc(N(C)C)n1)C(=O)Nc1ccccc1 (stereo not drawn),29,-5,9,2,5
O=c1c(Cl)c(O)c2cccc3c4ccccc4n1c23,79*,-2,84,5,2
C(/C=C/c1ccccn1)=C\c1ccccc1,61*,x,22,x,x
Nc1nn(-c2cccc(F)n2)cc1-c1ccccc1,62*,7,39,13,8
Cc1ccc[n+](CC(=O)Nc2ccc([N+](=O)[O-])cc2Cl)c1,67*,-3,27,4,4
CC(C)c1cc(C(=O)N2CCCC(Nc3ccc(F)cc3)C2)n[nH]1 (stereo not drawn),-12,3,-3,13,-1
CCN(Cc1ccccc1)S(=O)(=O)c1ccc(F)cc1,-67,0,-62*,-8,x
Cc1nc(NC(=O)c2ccco2)sc1-c1csc(Nc2ccc(Cl)cc2Cl)n1,10,9,2,-10,x
O=C(CSc1nnc(-c2ccco2)n1Cc1ccccc1)OC1CCCCC1,79*,2,47,6,x
CCOC(=O)c1ccc(NC(=O)Oc2ccccc2)cc1,-63,-4,-51*,-1,x
CC(C)(C)NC(=O)NC(=O)COc1ccc(Br)cc1Br,74*,6,46,-10,-4
CC1Cc2ccccc2N1C(=O)C12CCC(C)(C(=O)C1)C2(C)C (stereo not drawn),-71,5,-63*,-3,-6
CCn1cc(C(=O)OCC(=O)NCc2ccccc2Cl)c(=O)c2ccc(C)nc21,-2,4,2,-7,-4
O=C(Nc1cccnc1)c1ccc(F)cc1,-6,0,-1,5,-9
COC(=O)[C@H](Cc1c[nH]c2ccccc12)NC(=O)Cc1c[nH]c2ccccc12,15,4,-5,8,-4
CCOc1cc(N2CCOCC2)c(OCC)cc1NC(=O)c1cc(-c2ccco2)nc2ccccc12,-78,1,-77*,10,x
Cc1cc(S(=O)(=O)Nc2ccc(C(=O)NCC(C)(C)N3CCOCC3)cc2)ccc1F,-75,-4,-68*,-8,-4
Cc1cc(C)nc(NC(=O)c2ccc(C)c([N+](=O)[O-])c2)n1,-81,-5,-72*,-9,1
COc1ccc2nc(SCC(=O)Nc3ccc4c(c3)OCCO4)[nH]c2c1,-59,12,-53*,-4,x
CCn1c(Cl)c(C=O)s/c1=N\S(=O)(=O)c1ccccc1,113*,3,77,33,2
O=C(Cn1nnc2ccccc21)c1ccc(Br)cc1,11,3,14,9,6
COc1cc(CN2CCCC(C(=O)N3CCc4ccccc4C3)C2)cc(OC)c1OC (stereo not drawn),1,-2,-8,-20,-11
COc1ccc(N(CC(=O)N2CCc3ccccc32)S(=O)(=O)c2c(C)noc2C)cc1,77*,-2,34,3,x
C[C@]12CC[C@@H]3c4ccc(O[C@@H]5O[C@H](C(=O)O)[C@@H](O)[C@H](O)[C@H]5O)cc4CC[C@H]3[C@@H]1C[C@@H](O)[C@@H]2O,-65,x,-54*,x,11
CSc1c(C#N)c(N)nc2sc(C(=O)c3ccccc3)c(N)c12,116*,0,81,-3,5
CC(=O)Oc1ccc(OC(C)=O)c(SCCCCCCl)c1,-96,1,-96*,-10,5
